Source: ChEMBL document CHEMBL1136010, “Synthesis and evaluation of indenopyrazoles as cyclin-dependent kinase inhibitors. 3. Structure activity relationships at C3(1,2)” (J Med Chem, 2002)

Experiments:
[1] = biological target: Cyclin-dependent kinase 2/cyclin E (Homo sapiens, UniProt P24941); test: Inhibitory concentration against Cyclin-dependent kinase 2-cyclin E; type: protein-complex assay
[2] = biological target: Cyclin-dependent kinase 4/cyclin D1 (Homo sapiens, UniProt P11802); test: Inhibitory concentration against Cyclin-dependent kinase 4-cyclin D1; type: protein-complex assay
Cyclin-dependent kinase 4/cyclin D1, sequence (P11802 whole entry): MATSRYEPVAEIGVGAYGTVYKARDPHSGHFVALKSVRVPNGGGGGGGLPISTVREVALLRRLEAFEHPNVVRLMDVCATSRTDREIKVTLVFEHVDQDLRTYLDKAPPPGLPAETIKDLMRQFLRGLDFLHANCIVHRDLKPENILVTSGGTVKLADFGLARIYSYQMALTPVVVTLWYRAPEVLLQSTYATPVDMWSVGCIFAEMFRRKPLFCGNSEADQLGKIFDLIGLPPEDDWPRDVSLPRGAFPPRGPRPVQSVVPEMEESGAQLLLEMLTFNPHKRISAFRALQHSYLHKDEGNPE
Cyclin-dependent kinase 4/cyclin D1, sequence (P24385 whole entry, further chain): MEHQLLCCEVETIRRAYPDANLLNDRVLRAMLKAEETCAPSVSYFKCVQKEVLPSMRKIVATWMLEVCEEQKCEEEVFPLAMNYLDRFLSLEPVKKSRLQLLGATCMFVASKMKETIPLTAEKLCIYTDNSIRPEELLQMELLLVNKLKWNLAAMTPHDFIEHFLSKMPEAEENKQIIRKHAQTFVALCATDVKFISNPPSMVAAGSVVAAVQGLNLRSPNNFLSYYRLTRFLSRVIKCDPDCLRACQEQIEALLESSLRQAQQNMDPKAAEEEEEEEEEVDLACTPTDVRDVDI
Method in brief: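 CDK4/cyclin D1 came from extracts of insect cells dually infected with baculovirus vectors. Reactions were started with 4 units of enzyme, run 15 min at room temperature, and stopped with EDTA. Product was captured on GSH-Sepharose and counted by scintillation.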

HCT-116 = test: Inhibition of HCT116 colon carcinoma cell proliferation; type: functional, cell-based; conditions: Homo sapiens
Method in brief: (§1)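 SRB colorimetric growth assay. Exponentially growing cells were seeded so they would undergo 3-5 doublings before reaching 85% confluence. Graded compound concentrations were added 18 h later, and cells were incubated 5 days at 37 °C in 5% CO2. Cells were fixed with cold TCA for 1 h at 4 °C, stained with 0.4% SRB in 1% acetic acid, solubilized in 10 mM Tris base, and OD read at 570 nm.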

B16 = test: Inhibitory activity against B16-F1 cell line; type: functional, cell-based; conditions: Mus musculus
NCI-H460 = test: Inhibition of NCI-H460 cell proliferation; type: functional, cell-based; conditions: Homo sapiens; method in brief: as §1
[3] = biological target: Tyrosine-protein kinase ABL1 (Homo sapiens, UniProt P00519); test: Inhibition of c-Abl tyrosine kinase
Tyrosine-protein kinase ABL1, sequence (P00519 whole entry): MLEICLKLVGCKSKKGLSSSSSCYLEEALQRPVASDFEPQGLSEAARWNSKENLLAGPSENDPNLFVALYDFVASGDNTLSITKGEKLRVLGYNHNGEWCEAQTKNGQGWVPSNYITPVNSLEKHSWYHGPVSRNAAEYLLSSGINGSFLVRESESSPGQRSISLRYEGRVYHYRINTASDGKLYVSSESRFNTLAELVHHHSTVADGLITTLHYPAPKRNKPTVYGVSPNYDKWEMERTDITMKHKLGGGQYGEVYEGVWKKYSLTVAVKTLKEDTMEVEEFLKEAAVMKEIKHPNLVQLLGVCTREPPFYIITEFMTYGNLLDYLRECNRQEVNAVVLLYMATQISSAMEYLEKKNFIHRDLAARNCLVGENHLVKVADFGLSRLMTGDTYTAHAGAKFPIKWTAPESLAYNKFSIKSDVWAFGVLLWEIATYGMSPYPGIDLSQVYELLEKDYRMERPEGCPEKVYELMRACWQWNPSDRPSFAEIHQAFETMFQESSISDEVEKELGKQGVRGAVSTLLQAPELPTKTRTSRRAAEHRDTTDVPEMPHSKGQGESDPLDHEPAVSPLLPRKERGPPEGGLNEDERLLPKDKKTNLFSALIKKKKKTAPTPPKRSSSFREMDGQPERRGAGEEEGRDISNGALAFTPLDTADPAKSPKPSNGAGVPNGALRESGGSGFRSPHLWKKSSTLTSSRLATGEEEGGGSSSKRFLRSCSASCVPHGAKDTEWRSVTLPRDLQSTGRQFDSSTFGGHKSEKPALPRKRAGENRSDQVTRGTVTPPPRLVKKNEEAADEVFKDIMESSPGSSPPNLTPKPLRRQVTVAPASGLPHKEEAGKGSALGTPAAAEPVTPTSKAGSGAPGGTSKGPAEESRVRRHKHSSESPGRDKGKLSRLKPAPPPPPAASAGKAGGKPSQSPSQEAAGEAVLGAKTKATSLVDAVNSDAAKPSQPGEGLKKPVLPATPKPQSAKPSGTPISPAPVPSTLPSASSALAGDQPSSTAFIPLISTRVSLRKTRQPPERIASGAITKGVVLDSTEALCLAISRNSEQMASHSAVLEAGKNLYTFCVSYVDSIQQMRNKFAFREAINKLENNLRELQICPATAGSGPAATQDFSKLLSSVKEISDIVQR

HT-29 = test: Inhibition of HT-29 cell proliferation; type: functional, cell-based; conditions: Homo sapiens; method in brief: as §1
MIA PaCa-2 = test: Inhibition of MiaPaCa2 cell proliferation; type: functional, cell-based; conditions: Homo sapiens; method in brief: as §1
AG1523 = test: Effective concentration against normal human fibroblast cell line AG1523; type: functional, cell-based
Method in brief: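 Normal human foreskin fibroblasts AG1523 were seeded at a density giving confluence and contact inhibition of growth. Graded compound concentrations were added 18 h later, and cells were incubated 6 days at 37 °C in 5% CO2. Death effects were scored by SRB colorimetry: cold TCA fixation, 0.4% SRB stain, Tris base solubilization, OD at 570 nm.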

Protein kinase C (PKC) = test: Inhibition of Protein kinase C; type: protein assay
HT-1080 = test: Inhibition of HT1080 cell proliferation; type: functional, cell-based; conditions: Homo sapiens; method in brief: as §1
[4] = biological target: cAMP-dependent protein kinase (PKA) (Homo sapiens, UniProt P22694+P17612+P22612); test: Inhibition of Protein kinase A (PKA); type: protein assay
[5] = biological target: Cyclin-dependent kinase 1/cyclin B (Homo sapiens, UniProt P06493); test: Inhibition of Cyclin-dependent kinase 1-cyclin B; type: protein-complex assay
PC-3 = test: Inhibition of PC3 cell proliferation; type: functional, cell-based; conditions: Homo sapiens; method in brief: as §1

Row | SMILES | IC50 [1] | IC50 [2] | also measured
1 | CCOc1ccc(-c2[nH]nc3c2C(=O)c2c(NC(C)=O)cccc2-3)cc1 | > 400 nM | > 580 nM | 
2 | CCc1[nH]nc2c1C(=O)c1c(NC(=O)CN3CCC(C(N)=O)CC3)cccc1-2 | > 130 nM | > 2600 nM | 
3 | NC(=O)Nc1cccc2c1C(=O)c1c-2n[nH]c1C1CCCCC1 | 140 nM | > 810 nM | 
4 | CC(=O)Nc1cccc2c1C(=O)c1c-2n[nH]c1-c1ccc(O)cc1 | 530 nM | 2300 nM | 
5 | CC(=O)Nc1cccc2c1C(=O)c1c-2n[nH]c1-c1ccc(N2CCOCC2)cc1 | 370 nM | 860 nM | 
6 | CN1CCN(CC(=O)Nc2cccc3c2C(=O)c2c-3n[nH]c2-c2ccc(N3CCOCC3)cc2)CC1 | 42 nM | 190 nM | 
7 | NC(=O)C1CCN(CC(=O)Nc2cccc3c2C(=O)c2c-3n[nH]c2C2CCCCC2)CC1 | 36 nM | > 570 nM | 
8 | CC(=O)Nc1cccc2c1C(=O)c1c-2n[nH]c1CC(C)C | > 3500 nM | > 3500 nM | 
9 | NC(=O)Nc1cccc2c1C(=O)c1c-2n[nH]c1-c1cccs1 | 11 nM | 150 nM | IC50 (HCT-116): 41 nM
10 | Cc1ccsc1-c1[nH]nc2c1C(=O)c1c(NC(N)=O)cccc1-2 | 17 nM | 350 nM | IC50 (HCT-116): 140 nM
11 | CCc1[nH]nc2c1C(=O)c1c(NC(N)=O)cccc1-2 | 290 nM | > 2000 nM | 
12 | CC(=O)Nc1cccc2c1C(=O)c1c(-c3ccco3)n[nH]c1-2 | > 1700 nM | > 3500 nM | 
13 | CCOC(=O)c1ccc(-c2[nH]nc3c2C(=O)c2c(NC(N)=O)cccc2-3)s1 | 130 nM | 300 nM | 
14 | NC(=O)Nc1cccc2c1C(=O)c1c-2n[nH]c1C1CC1 | 140 nM | 1400 nM | 
15 | CCCCc1ccc(-c2[nH]nc3c2C(=O)c2c(NC(C)=O)cccc2-3)cc1 | > 560 nM | > 2800 nM | 
16 | CC(C)c1[nH]nc2c1C(=O)c1c(NC(N)=O)cccc1-2 | 84 nM | > 1900 nM | 
17 | O=C(CN1CCC(O)CC1)Nc1cccc2c1C(=O)c1c-2n[nH]c1-c1ccc(N2CCOCC2)cc1 | 85 nM | 110 nM | 
18 | CC(=O)Nc1cccc2c1C(=O)c1c-2n[nH]c1C1CC1 | 480 nM | > 3700 nM | 
19 | CN(C)c1ccc(-c2[nH]nc3c2C(=O)c2c(NC(=O)CN4CCC(CN)CC4)cccc2-3)cc1 | 15 nM | 7 nM | IC50 (HCT-116): 74 nM

Row | SMILES | IC50 [1] | IC50 [2] | also measured
20 | O=C(CN1CCOCC1)Nc1cccc2c1C(=O)c1c-2n[nH]c1-c1ccc(N2CCOCC2)cc1 | 37 nM | 120 nM | 
21 | CC(C)c1[nH]nc2c1C(=O)c1c(NC(=O)CN3CCC(CN)CC3)cccc1-2 | 48 nM | 340 nM | 
22 | Cc1ccc(-c2[nH]nc3c2C(=O)c2c(NC(N)=O)cccc2-3)s1 | 13 nM | 53 nM | IC50 (HCT-116): 29 nM
23 | CC(=O)Nc1cccc2c1C(=O)c1c-2n[nH]c1-c1ccc(N2CCCCC2)cc1 | 900 nM | 680 nM | 
24 | CC(=O)Nc1cccc2c1C(=O)c1c-2n[nH]c1C(C)(C)C | 980 nM | > 3500 nM | 
25 | NC(=O)C1CCN(CC(=O)Nc2cccc3c2C(=O)c2c-3n[nH]c2C2CC2)CC1 | 26 nM | > 99 nM | IC50 (HCT-116): 120 nM
26 | CC(=O)Nc1cccc2c1C(=O)c1c-2n[nH]c1-c1cc(Cl)sc1Cl | > 2600 nM | > 2600 nM | 
27 | COc1ccc(-c2[nH]nc3c2C(=O)c2c(NC(=O)CN4CCC(CN)CC4)cccc2-3)cc1 | 14 nM | 13 nM | 
28 | CC(=O)Nc1cccc2c1C(=O)c1c-2n[nH]c1-c1sccc1C | 260 nM | > 3100 nM | 
29 | CC(=O)Nc1cccc2c1C(=O)c1c-2n[nH]c1-c1cccs1 | 180 nM | 4500 nM | 
30 | CCc1[nH]nc2c1C(=O)c1c(NC(C)=O)cccc1-2 | 1500 nM | > 3900 nM | 
31 | Cc1cc(-c2[nH]nc3c2C(=O)c2c(NC(N)=O)cccc2-3)c(C)s1 | 61 nM | > 1500 nM | 
32 | NC(=O)Nc1cccc2c1C(=O)c1c-2n[nH]c1-c1ccsc1 | 9 nM | 67 nM | IC50 (HCT-116): 360 nM
33 | CC(=O)Nc1cccc2c1C(=O)c1c(-c3ccc(C)cc3)n[nH]c1-2 | 160 nM | 490 nM | 
34 | NC(=O)Nc1cccc2c1C(=O)c1c(-c3csc(Cl)c3)n[nH]c1-2 | 13 nM | 57 nM | IC50 (B16): 200 nM; IC50 (NCI-H460): 240 nM; IC50 [3]: > 60000 nM; IC50 (HT-29): > 2900 nM; IC50 (HCT-116): 130 nM; IC50 (MIA PaCa-2): 260 nM; EC50 (AG1523): > 29000 nM; IC50 (Protein kinase C (PKC)): > 58000 nM; IC50 (HT-1080): 490 nM; IC50 [4]: > 58000 nM; IC50 [5]: 44 nM; IC50 (PC-3): 690 nM
35 | CC(=O)Nc1cccc2c1C(=O)c1c(-c3ccccc3)n[nH]c1-2 | 240 nM | 840 nM | 
36 | CC(=O)Nc1cccc2c1C(=O)c1c-2n[nH]c1C | 11000 nM | > 4200 nM | 
37 | CN(C)c1ccc(-c2[nH]nc3c2C(=O)c2c(NC(=O)CN4CCOCC4)cccc2-3)cc1 | 36 nM | 110 nM | 
38 | CCc1[nH]nc2c1C(=O)c1c(NC(=O)CN3CCC(CN)CC3)cccc1-2 | 240 nM | 1300 nM | 

Row | SMILES | IC50 [1] | IC50 [2] | also measured
39 | CC(=O)Nc1cccc2c1C(=O)c1c-2n[nH]c1-c1ccncc1 | 76 nM | 1300 nM | 
40 | CC(=O)Nc1cccc2c1C(=O)c1c-2n[nH]c1-c1ccc(N(C)C)cc1 | 320 nM | 310 nM | 
41 | CCCc1ccc(-c2[nH]nc3c2C(=O)c2c(NC(C)=O)cccc2-3)cc1 | 490 nM | 1900 nM | 
42 | CC(=O)Nc1cccc2c1C(=O)c1c-2n[nH]c1-c1ccc(Oc2ccccc2)cc1 | > 2500 nM | > 2500 nM | 
43 | CCCc1[nH]nc2c1C(=O)c1c(NC(C)=O)cccc1-2 | > 3700 nM | > 3700 nM | 
44 | NCC1CCN(CC(=O)Nc2cccc3c2C(=O)c2c-3n[nH]c2C2CC2)CC1 | 55 nM | 430 nM | 
45 | NCC1CCN(CC(=O)Nc2cccc3c2C(=O)c2c-3n[nH]c2C2CCCCC2)CC1 |  | 360 nM | 
46 | Cn1ccc(-c2[nH]nc3c2C(=O)c2c(NC(N)=O)cccc2-3)c1 | 26 nM | 130 nM | IC50 (HCT-116): 64 nM
47 | CC(=O)Nc1cccc2c1C(=O)c1c-2n[nH]c1C(C)C | 840 nM | > 3700 nM | 
48 | NCC1CCN(CC(=O)Nc2cccc3c2C(=O)c2c-3n[nH]c2-c2ccc(N3CCOCC3)cc2)CC1 | 26 nM | 18 nM | IC50 (HCT-116): 110 nM
49 | CN1CCN(CC(=O)Nc2cccc3c2C(=O)c2c-3n[nH]c2-c2ccc(N(C)C)cc2)CC1 | 29 nM | 55 nM | 
50 | CN(C)c1ccc(-c2[nH]nc3c2C(=O)c2c(NC(=O)CN4CCC(O)CC4)cccc2-3)cc1 | 33 nM | 50 nM | 
51 | CCc1ccc(-c2[nH]nc3c2C(=O)c2c(NC(C)=O)cccc2-3)cc1 | 280 nM | 640 nM | 
52 | CC(C)c1n[nH]c2c1C(=O)c1c(NC(=O)CN3CCC(C(N)=O)CC3)cccc1-2 | 21 nM | > 1300 nM | IC50 (HCT-116): 290 nM
53 | CCCCc1[nH]nc2c1C(=O)c1c(NC(C)=O)cccc1-2 | > 3500 nM | > 3500 nM | 
54 | CC(=O)Nc1cccc2c1C(=O)c1c-2n[nH]c1C1CCCCC1 | 1100 nM | > 3200 nM | 
55 | NC(=O)Nc1cccc2c1C(=O)c1c-2n[nH]c1-c1ccco1 | 86 nM | 840 nM | 
56 | CSc1ccc(-c2[nH]nc3c2C(=O)c2c(NC(C)=O)cccc2-3)cc1 | 120 nM | 340 nM | 
57 | CC(=O)Nc1cccc2c1C(=O)c1c-2n[nH]c1-c1cccnc1 | 770 nM | > 1600 nM | 
